Test results reported in publication PMC4191598 (Journal of Medicinal Chemistry, 2014).

Key:
[1] = biological target: T1, human TLR8 (Homo sapiens, UniProt Q9NR97); test: Human TLR8 reporter gene assay; type: cell-based; settings: for TLR7/TLR8 selectivity (in words): TLR7 and TLR8 reporter gene assays; for TLR8-agonistic activity (in words): TLR8 reporter gene assay
T1 sequence (Q9NR97 27-1041): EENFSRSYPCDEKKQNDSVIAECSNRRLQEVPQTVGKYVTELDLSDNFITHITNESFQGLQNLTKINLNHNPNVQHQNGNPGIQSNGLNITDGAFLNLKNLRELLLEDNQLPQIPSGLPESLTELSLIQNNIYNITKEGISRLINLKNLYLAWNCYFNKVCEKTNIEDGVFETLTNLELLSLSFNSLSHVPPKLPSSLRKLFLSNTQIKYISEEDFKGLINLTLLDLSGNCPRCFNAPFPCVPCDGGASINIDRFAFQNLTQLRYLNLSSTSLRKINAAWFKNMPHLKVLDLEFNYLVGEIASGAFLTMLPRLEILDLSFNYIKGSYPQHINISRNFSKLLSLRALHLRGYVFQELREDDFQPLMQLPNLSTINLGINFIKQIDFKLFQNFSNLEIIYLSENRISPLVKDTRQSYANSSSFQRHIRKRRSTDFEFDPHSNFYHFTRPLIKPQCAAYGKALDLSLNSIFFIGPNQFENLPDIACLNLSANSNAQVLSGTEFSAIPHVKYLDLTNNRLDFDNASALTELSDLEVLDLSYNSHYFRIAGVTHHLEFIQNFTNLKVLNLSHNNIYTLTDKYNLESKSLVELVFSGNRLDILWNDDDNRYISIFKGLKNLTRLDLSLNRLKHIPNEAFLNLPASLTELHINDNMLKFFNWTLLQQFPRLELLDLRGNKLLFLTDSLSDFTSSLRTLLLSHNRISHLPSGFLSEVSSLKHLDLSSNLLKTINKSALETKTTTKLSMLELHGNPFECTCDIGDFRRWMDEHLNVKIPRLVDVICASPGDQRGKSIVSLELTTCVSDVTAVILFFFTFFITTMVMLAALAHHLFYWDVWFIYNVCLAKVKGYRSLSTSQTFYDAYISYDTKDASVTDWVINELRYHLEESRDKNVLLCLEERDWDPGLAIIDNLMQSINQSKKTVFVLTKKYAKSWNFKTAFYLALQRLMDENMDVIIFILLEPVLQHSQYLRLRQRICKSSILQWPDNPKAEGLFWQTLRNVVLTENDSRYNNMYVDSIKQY
Method in brief: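 HEK-Blue cells carrying human TLR8, with secreted alkaline phosphatase under NF-κB/AP-1 promoter control, seeded at ~10^5 cells/mL and grown to confluency. Stimulated with graded concentrations of test compound. Supernatant sAP, proportional to NF-κB induction, read spectrophotometrically at 620 nm using an alkaline phosphatase-specific chromogen in the detection medium.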

[2] = biological target: T2, human TLR7 (Homo sapiens, UniProt Q9NYK1); test: Human TLR7 reporter gene assay; type: cell-based; settings: for TLR7-agonistic activity (in words): TLR7 reporter gene assay
T2 sequence (Q9NYK1 27-1049): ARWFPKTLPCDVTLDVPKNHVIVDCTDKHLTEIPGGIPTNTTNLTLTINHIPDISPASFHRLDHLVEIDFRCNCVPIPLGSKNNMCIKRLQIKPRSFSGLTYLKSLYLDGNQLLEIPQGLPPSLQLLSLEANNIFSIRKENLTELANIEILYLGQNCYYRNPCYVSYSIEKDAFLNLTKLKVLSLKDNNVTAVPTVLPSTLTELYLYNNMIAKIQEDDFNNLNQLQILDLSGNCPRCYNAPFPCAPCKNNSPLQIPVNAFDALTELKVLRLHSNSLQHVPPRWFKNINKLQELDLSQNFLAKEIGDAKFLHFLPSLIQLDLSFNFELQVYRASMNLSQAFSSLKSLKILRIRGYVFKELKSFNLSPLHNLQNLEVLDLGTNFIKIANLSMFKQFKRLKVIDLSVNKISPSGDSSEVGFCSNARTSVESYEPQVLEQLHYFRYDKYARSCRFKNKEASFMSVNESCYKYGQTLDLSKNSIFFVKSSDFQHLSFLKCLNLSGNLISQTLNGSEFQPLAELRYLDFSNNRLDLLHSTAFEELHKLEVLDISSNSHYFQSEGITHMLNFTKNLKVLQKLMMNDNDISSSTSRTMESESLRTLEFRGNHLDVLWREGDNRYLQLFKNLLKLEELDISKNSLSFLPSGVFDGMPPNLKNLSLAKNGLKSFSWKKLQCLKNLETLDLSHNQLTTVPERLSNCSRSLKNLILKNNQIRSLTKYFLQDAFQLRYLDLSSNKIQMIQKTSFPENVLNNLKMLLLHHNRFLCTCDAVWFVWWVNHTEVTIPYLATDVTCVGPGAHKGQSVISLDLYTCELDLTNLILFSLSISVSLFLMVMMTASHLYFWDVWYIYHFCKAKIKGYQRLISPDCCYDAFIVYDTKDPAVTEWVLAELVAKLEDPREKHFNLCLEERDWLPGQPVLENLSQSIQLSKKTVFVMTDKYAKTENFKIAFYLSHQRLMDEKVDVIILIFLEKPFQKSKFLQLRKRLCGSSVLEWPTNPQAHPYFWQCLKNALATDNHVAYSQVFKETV

[3] = system: human peripheral blood mononuclear cells (hPBMCs); test: IFN-α induction in human PBMCs; type: cell-based; settings: 12 h stimulation, graded concentrations
Method in brief: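 Fresh PBMCs were isolated on Ficoll–Hypaque gradients from venous blood of consenting donors and plated at 10^5 cells/well. They were stimulated for 12 h with graded concentrations of test compound. Supernatants were collected by centrifugation and assayed in triplicate with high-sensitivity multisubtype IFN-α ELISA.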

[4] = biological target: T1, human TLR8; settings: earlier observation; cited from earlier work
[5] = system: human lymphocytic subsets in whole blood; test: CD69 up-regulation in lymphocytic subsets, ex vivo whole human blood; type: cell-based; settings: 16.5 h

SMILES	TLR7-agonistic activity (in words) [2]	TLR8-agonistic activity (in words) [1]	further results
CCCCc1cn2c(n1)c(N)nc1ccccc12 [Compound 39, 2-Butylimidazo[1,2-a]quinoxalin-4-amine]	–	–	TLR7/TLR8 selectivity (in words) [1]: selective TLR8 agonists
CCC(=O)Nc1nc2c(N)nc3ccccc3c2s1 [Compound 16, N-(4-Aminothiazolo[4,5-c]quinolin-2-yl)propionamide]	inactive	inactive	–
CCCCC1CN2C(N)=Nc3ccccc3C2=N1 (stereo not drawn) [Compound 27, 2-Butyl-2,3-dihydroimidazo[1,2-c]quinazolin-5-amine]	entirely inactive	entirely inactive	–
CCCNc1nc2c(N)nc3ccccc3c2o1 [Compound 13, N^2-Propyloxazolo[4,5-c]quinoline-2,4-diamine]	entirely devoid of any detectable TLR7- or TLR8-agonistic activity	entirely devoid of any detectable TLR7- or TLR8-agonistic activity	–
CCCCc1nc2c(N)nc3ccccc3c2o1 [Compound 9, 2-Butyloxazolo[4,5-c]quinolin-4-amine]	–	–	IFN-α induction [3]: showed IFN-α inducing ability
CCCNc1nc2c(N)nc3ccccc3c2s1 [Compound 11, N^2-Propylthiazolo[4,5-c]quinoline-2,4-diamine]	–	–	EC50 [2]: 730 nM; IFN-α induction [3]: showed IFN-α inducing ability
Nc1nc2c(N)nc3ccccc3c2s1 [Compound 17, thiazolo[4,5-c]quinoline-2,4-diamine]	inactive	inactive	–
CCCCc1cc2c(o1)c(N)nc1ccccc12 [Compound 5, 2-butylfuro[2,3-c]quinolin-4-amine]	–	–	TLR8 agonism (in words) [4]: prominent and selective TLR8 agonism
CCCCc1nnc2c(N)nc3ccccc3n12 [Compound 49, 1-Butyl[1,2,4]triazolo[4,3-a]quinoxalin-4-amine]	complete loss of activity	complete loss of activity	–
CCCCC1CN2C(=N1)C(N)=Nc1ccccc12 (stereo not drawn) [Compound 37, 2-Butyl-1,2-dihydroimidazo[1,2-a]quinoxalin-4-amine]	–	–	TLR7/TLR8 selectivity (in words) [1]: selective TLR8 agonists
CCCCn1cc2c(n1)c(N)nc1ccccc12 [Compound 53, 2-Butyl-2H-pyrazolo[3,4-c]quinolin-4-amine]	–	–	CD69 expression in cytokine-induced killer-, natural killer-, T- and B-lymphocytic subsets [5]: dramatically enhanced expression; IFN-α induction [3]: showed IFN-α inducing ability

Second part, led by results:

TLR7-agonistic activity (in words) [2]	TLR8-agonistic activity (in words) [1]	SMILES	further results
entirely inactive	entirely inactive	CCCCc1cn2c(N)nc3ccccc3c2n1 [Compound 29, 2-Butylimidazo[1,2-c]quinazolin-5-amine]	–
completely inactive	completely inactive	CCCCc1nc2c(s1)c(N)nc1ccccc12 [Compound 22a, 2-Butylthiazolo[5,4-c]quinolin-4-amine]	–
inactive	inactive	CCCCc1nc2c3ccccc3nc(N)n2n1 [Compound 33, 2-Butyl[1,2,4]triazolo[1,5-c]quinazolin-5-amine]	–
complete loss of activity	complete loss of activity	CCCCc1nc2c(N)nc3ccccc3n2n1 [Compound 46, 2-Butyl[1,2,4]triazolo[1,5-a]quinoxalin-4-amine]	–
–	negligibly low TLR8-agonistic activity	CCCCc1nc2c(o1)c(N)nc1ccccc12 [Compound 22b, 2-Butyloxazolo[5,4-c]quinolin-4-amine]	–
